# In ChEMBL document CHEMBL5724801, “EUbOPEN Chemogenomics Library - Multiplex” (2024):
# “And” between values parts separate entries of the source, which are not always exact repeats. Identical values can stand only once.
# Tested on: U2OS
# Test: Multiplex assay against U2OS
# Assay type: toxicity, cell-based
# Conditions: human
# Procedure, shortened: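 Values for tubulin, mitochondrial-mass and membrane-permeability phenotypes are per cents of cells with healthy nuclei. These cells were identified by CellPathfinder machine-learning gating of live cells that had been stained at seeding with Hoechst33342, BioTracker Green Microtubule Cytoskeleton Dye, MitoTracker Red and Annexin V Alexa Fluor 680 and imaged on a CQ1 microscope at 37°C and 5% CO2 after compound addition. The gating first set Hoechst high-intensity objects apart from normal cells, then split normal cells into healthy, pyknosed or fragmented nuclei, and pyknosed cells into mitotic or apoptotic.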
# [1] = 12 h, 1 µM, compound concentration 1 uM
# [2] = 12 h, 10 µM, compound concentration 10 uM
# [3] = 24 h, 1 µM, compound concentration 1 uM
# [4] = 24 h, 10 µM, compound concentration 10 uM
# [5] = 48 h, 1 µM, compound concentration 1 uM
# [6] = 48 h, 10 µM, compound concentration 10 uM
compound,measurement,setting,value
CN1C[C@H](C(=O)N[C@]2(C)O[C@@]3(O)[C@@H]4CCCN4C(=O)[C@H](Cc4ccccc4)N3C2=O)C[C@@H]2c3cccc4[nH]cc(c34)C[C@H]21.CS(=O)(=O)O [DIHYDROERGOTAMINE MESYLATE],Population Apoptotic (%),[1],82% and 84%
same,Population Fragmented Nuclei (%),[1],24% and 23%
same,Population Healthy Nuclei (%),[1],65% and 63%
same,Population Hoechst High Intensity Objects (%),[1],1%
same,Population Membrane Permeable-Phenotype (%),[1],6% and 14%
same,Population Mitochondria Different-Phenotype (%),[1],2% and 1%
same,Population Mitotic Cells (%),[1],17% and 15%
same,Population Normal (%),[1],98%
same,Population Pyknosed Nuclei (%),[1],10% and 13%
same,Population Tubulin-Different-Phenotype (%),[1],2% and 7%
same,Total Cell Count,[1],233 and 101
same,Population Apoptotic (%),[2],71% and 100%
same,Population Fragmented Nuclei (%),[2],19%
same,Population Healthy Nuclei (%),[2],73% and 77%
same,Population Hoechst High Intensity Objects (%),[2],2% and 1%
same,Population Membrane Permeable-Phenotype (%),[2],5%
same,Population Mitochondria Different-Phenotype (%),[2],1% and 0%
same,Population Normal (%),[2],97% and 98%
same,Population Pyknosed Nuclei (%),[2],7% and 2%
same,Population Tubulin-Different-Phenotype (%),[2],3% and 0%
same,Total Cell Count,[2],298 and 144
same,Population Apoptotic (%),[3],89% and 100%
same,Population Fragmented Nuclei (%),[3],23% and 21%
same,Population Healthy Nuclei (%),[3],67% and 65%
same,Population Hoechst High Intensity Objects (%),[3],0% and 1%
same,Population Membrane Permeable-Phenotype (%),[3],2% and 8%
same,Population Mitochondria Different-Phenotype (%),[3],0% and 2%
same,Population Mitotic Cells (%),[3],10% and 0%
same,Population Normal (%),[3],99% and 98%
same,Population Pyknosed Nuclei (%),[3],9% and 13%
same,Population Tubulin-Different-Phenotype (%),[3],2% and 4%
same,Total Cell Count,[3],307 and 132
same,Population Apoptotic (%),[4],88% and 92%
same,Population Fragmented Nuclei (%),[4],18% and 16%
same,Population Healthy Nuclei (%),[4],73% and 75%
same,Population Hoechst High Intensity Objects (%),[4],1%
same,Population Membrane Permeable-Phenotype (%),[4],4%
same,Population Mitochondria Different-Phenotype (%),[4],2%
same,Population Mitotic Cells (%),[4],11% and 7%
same,Population Normal (%),[4],98%
same,Population Pyknosed Nuclei (%),[4],8%
same,Population Tubulin-Different-Phenotype (%),[4],2% and 1%
same,Total Cell Count,[4],337 and 163
same,Population Apoptotic (%),[5],80% and 90%
same,Population Fragmented Nuclei (%),[5],14% and 11%
same,Population Healthy Nuclei (%),[5],78% and 76%
same,Population Hoechst High Intensity Objects (%),[5],2% and 1%
same,Population Membrane Permeable-Phenotype (%),[5],2% and 6%
same,Population Mitochondria Different-Phenotype (%),[5],2%
same,Population Mitotic Cells (%),[5],19% and 10%
same,Population Normal (%),[5],97% and 98%
same,Population Pyknosed Nuclei (%),[5],7% and 11%
same,Population Tubulin-Different-Phenotype (%),[5],1% and 4%
same,Total Cell Count,[5],427 and 173
same,Population Apoptotic (%),[6],95% and 100%
same,Population Fragmented Nuclei (%),[6],14% and 19%
same,Population Healthy Nuclei (%),[6],75% and 72%
same,Population Hoechst High Intensity Objects (%),[6],3%
same,Population Membrane Permeable-Phenotype (%),[6],7% and 3%
same,Population Mitochondria Different-Phenotype (%),[6],3% and 1%
same,Population Mitotic Cells (%),[6],4% and 0%
same,Population Normal (%),[6],96%
same,Population Pyknosed Nuclei (%),[6],9% and 8%
same,Population Tubulin-Different-Phenotype (%),[6],3% and 2%
same,Total Cell Count,[6],452 and 217
O=C(Nc1cc(-c2ccccc2)nn1-c1ccccc1F)c1ccc([N+](=O)[O-])cc1,Population Apoptotic (%),[1],86% and 91%
same,Population Fragmented Nuclei (%),[1],25% and 14%
same,Population Healthy Nuclei (%),[1],66% and 78%
same,Population Hoechst High Intensity Objects (%),[1],4% and 1%
same,Population Membrane Permeable-Phenotype (%),[1],10% and 9%
same,Population Mitochondria Different-Phenotype (%),[1],4%
same,Population Mitotic Cells (%),[1],13% and 8%
same,Population Normal (%),[1],95% and 98%
same,Population Pyknosed Nuclei (%),[1],8% and 6%
same,Population Tubulin-Different-Phenotype (%),[1],4% and 9%
same,Total Cell Count,[1],293 and 182
same,Population Apoptotic (%),[2],66% and 94%
same,Population Fragmented Nuclei (%),[2],30% and 12%
same,Population Healthy Nuclei (%),[2],60% and 73%
same,Population Hoechst High Intensity Objects (%),[2],3% and 0%
same,Population Membrane Permeable-Phenotype (%),[2],11%
same,Population Mitochondria Different-Phenotype (%),[2],5% and 8%
same,Population Normal (%),[2],96% and 100%
same,Population Pyknosed Nuclei (%),[2],9% and 13%
same,Population Tubulin-Different-Phenotype (%),[2],7% and 6%
same,Total Cell Count,[2],293 and 134
same,Population Apoptotic (%),[3],91% and 100%
same,Population Fragmented Nuclei (%),[3],24% and 15%
same,Population Healthy Nuclei (%),[3],68% and 76%
same,Population Hoechst High Intensity Objects (%),[3],3% and 1%
same,Population Membrane Permeable-Phenotype (%),[3],6% and 9%
same,Population Mitochondria Different-Phenotype (%),[3],4% and 5%
same,Population Mitotic Cells (%),[3],8% and 0%
same,Population Normal (%),[3],96% and 98%
same,Population Pyknosed Nuclei (%),[3],7% and 8%
same,Population Tubulin-Different-Phenotype (%),[3],5% and 6%
same,Total Cell Count,[3],342 and 226
same,Population Apoptotic (%),[4],91% and 100%
same,Population Fragmented Nuclei (%),[4],25% and 14%
same,Population Healthy Nuclei (%),[4],64% and 76%
same,Population Hoechst High Intensity Objects (%),[4],1% and 0%
same,Population Membrane Permeable-Phenotype (%),[4],7% and 11%
same,Population Mitochondria Different-Phenotype (%),[4],3% and 8%
same,Population Mitotic Cells (%),[4],8% and 0%
same,Population Normal (%),[4],98% and 99%
same,Population Pyknosed Nuclei (%),[4],9%
same,Population Tubulin-Different-Phenotype (%),[4],5% and 8%
same,Total Cell Count,[4],353 and 164
same,Population Apoptotic (%),[5],89% and 90%
same,Population Fragmented Nuclei (%),[5],17% and 12%
same,Population Healthy Nuclei (%),[5],73% and 79%
same,Population Hoechst High Intensity Objects (%),[5],2% and 1%
same,Population Membrane Permeable-Phenotype (%),[5],9% and 6%
same,Population Mitochondria Different-Phenotype (%),[5],5% and 4%
same,Population Mitotic Cells (%),[5],10%
same,Population Normal (%),[5],97% and 98%
same,Population Pyknosed Nuclei (%),[5],8%
same,Population Tubulin-Different-Phenotype (%),[5],5%
same,Total Cell Count,[5],475 and 371
same,Population Apoptotic (%),[6],81% and 89%
same,Population Fragmented Nuclei (%),[6],20% and 10%
same,Population Healthy Nuclei (%),[6],67% and 76%
same,Population Hoechst High Intensity Objects (%),[6],2%
same,Population Membrane Permeable-Phenotype (%),[6],8% and 11%
same,Population Mitochondria Different-Phenotype (%),[6],4% and 8%
same,Population Mitotic Cells (%),[6],18% and 10%
same,Population Normal (%),[6],97%
same,Population Pyknosed Nuclei (%),[6],12% and 13%
same,Population Tubulin-Different-Phenotype (%),[6],6% and 8%
same,Total Cell Count,[6],445 and 226
